Measurements taken from ChEMBL document CHEMBL1123585, “Differential effects of N-terminal modifications on the biological potencies of growth hormone releasing factor analogues with varying chain lengths” (1987).
Values belong to the compound of their own block, whether it stands above or below them.

What was measured:
Rattus norvegicus [1] = experiment: Effect on growth hormone release(GRF) was determined in nembutal-anesthetized rat, at dose of 80 ug/100 g body weight.; assay type: functional, organism-based
Summary of the method: (§1)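 Male Charles River rats (175-275 g), anesthetized with sodium pentobarbital 6 mg/100 g body weight. Six to nine per group. Peptide or saline given subcutaneously in 0.5 mL, 30 min after anesthetic. Jugular vein blood taken 15 min post-injection. Plasma GH measured by radioimmunoassay and reported as ng/mL, mean ± SEM.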

[2] = molecular target: T1, Growth hormone-releasing hormone receptor (Rattus norvegicus) (UniProt Q02644); experiment: Tested for the potency of growth hormone (GRF) on subcutaneous administration in anesthetized male Charles River rats; assay type: functional, organism-based
T1 sequence (whole entry): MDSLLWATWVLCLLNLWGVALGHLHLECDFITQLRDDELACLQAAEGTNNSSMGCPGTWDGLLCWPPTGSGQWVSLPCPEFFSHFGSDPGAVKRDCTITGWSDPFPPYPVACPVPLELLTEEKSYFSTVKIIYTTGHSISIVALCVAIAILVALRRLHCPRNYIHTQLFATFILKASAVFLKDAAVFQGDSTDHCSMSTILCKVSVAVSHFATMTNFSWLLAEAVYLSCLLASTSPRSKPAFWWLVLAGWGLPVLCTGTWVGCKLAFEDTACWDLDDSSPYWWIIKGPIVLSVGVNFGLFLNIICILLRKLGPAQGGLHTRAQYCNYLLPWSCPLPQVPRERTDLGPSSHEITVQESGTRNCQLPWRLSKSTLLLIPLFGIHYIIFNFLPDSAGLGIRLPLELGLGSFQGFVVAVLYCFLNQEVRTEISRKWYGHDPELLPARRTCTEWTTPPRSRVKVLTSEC
Summary of the method: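 Pentobarbital-anesthetized male rats (175-275 g), six to nine per group, received two subcutaneous doses of analogue or of reference GRF(1-29)NH2, in 0.5 mL, 30 min after anesthesia. Plasma GH measured by RIA 15 min later. Potency with 95% confidence limits calculated from a four-point assay design by the Pugsley method.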

Rattus norvegicus [3] = experiment: Effect on growth hormone release(GRF) was determined in nembutal-anesthetized rat, at dose of 200 ug/100 g body weight.; assay type: functional, organism-based; summary of the method: as §1
[4] = molecular target: T1, Growth hormone-releasing hormone receptor (Rattus norvegicus); experiment: In vitro rat pituitary cell growth hormone response was obtained; assay type: functional, cell-based; details: Pituitary gland cell
Rattus norvegicus [5] = experiment: Effect on growth hormone release(GRF) was determined in nembutal-anesthetized rat, at dose of 10 ug/100 g body weight.; assay type: functional, organism-based; summary of the method: as §1
Rattus norvegicus [6] = experiment: Effect on growth hormone release(GRF) was determined in nembutal-anesthetized rat, at dose of 25 ug/100 g body weight.; assay type: functional, organism-based; summary of the method: as §1
Rattus norvegicus [7] = experiment: Effect on growth hormone release(GRF) was determined in nembutal-anesthetized rat, at dose of 50 ug/100 g body weight.; assay type: functional, organism-based; summary of the method: as §1
Rattus norvegicus [8] = experiment: Effect on growth hormone release(GRF) was determined in nembutal-anesthetized rat, at dose of 125 ug/100 g body weight.; assay type: functional, organism-based; summary of the method: as §1
Rattus norvegicus [9] = experiment: Effect on growth hormone release (GRF) was determined in nembutal-anesthetized rat, at dose of 62.5 ug/100 g body weight.; assay type: functional, organism-based; summary of the method: as §1
Rattus norvegicus [10] = experiment: Effect on growth hormone release (GRF) was determined in nembutal-anesthetized rat, at dose of 25 ug/100 g body weight.; assay type: functional, organism-based; summary of the method: as §1
Rattus norvegicus [11] = experiment: Effect on growth hormone release(GRF) was determined in nembutal-anesthetized rat, at dose of 40 ug/100 g body weight.; assay type: functional, organism-based; summary of the method: as §1
[12] = molecular target: T1, Growth hormone-releasing hormone receptor (Rattus norvegicus); experiment: Effect on growth hormone release(GRF) was determined in nembutal-anesthetized rat, at dose of 100 ug/100 g body weight.; assay type: functional; summary of the method: as §1

Potency [2]: 7%
Potency [4]: 0.0004%
Compound: CC[C@H](C)[C@H](NC(=O)[C@H](C)NC(=O)[C@H](CC(=O)O)NC(=O)[C@@H](C)NC(=O)[C@@H](N)Cc1ccc(O)cc1)C(=O)N[C@@H](Cc1ccccc1)C(=O)N[C@H](C(=O)N[C@@H](CC(N)=O)C(=O)N[C@@H](CO)C(=O)N[C@@H](Cc1ccc(O)cc1)C(=O)N[C@@H](CCCN=C(N)N)C(=O)N[C@@H](CCCCN)C(=O)N[C@H](C(=O)N[C@@H](CC(C)C)C(=O)NCC(=O)N[C@@H](CCC(N)=O)C(=O)N[C@@H](CC(C)C)C(=O)N[C@@H](CO)C(=O)N[C@@H](C)C(=O)N[C@@H](CCCN=C(N)N)C(=O)N[C@@H](CCCCN)C(=O)N[C@@H](CC(C)C)C(=O)N[C@@H](CC(C)C)C(=O)N[C@@H](CCC(N)=O)C(=O)N[C@@H](CC(=O)O)C(=O)N[C@H](C(=O)N[C@@H](CC(C)C)C(N)=O)[C@@H](C)CC)C(C)C)[C@@H](C)O (stereo in doubt; 4)
Plasma GH release (Rattus norvegicus [1]): 742 ng/mL
Plasma GH release (Rattus norvegicus [3]): 1500 ng/mL

Potency [2]: 100%
Potency [4]: 100%
Compound: CC[C@H](C)[C@H](NC(=O)[C@H](C)NC(=O)[C@H](CC(=O)O)NC(=O)[C@H](C)NC(=O)[C@@H](N)Cc1ccc(O)cc1)C(=O)N[C@@H](Cc1ccccc1)C(=O)N[C@H](C(=O)N[C@@H](CC(N)=O)C(=O)N[C@@H](CO)C(=O)N[C@@H](Cc1ccc(O)cc1)C(=O)N[C@@H](CCCN=C(N)N)C(=O)N[C@@H](CCCCN)C(=O)N[C@H](C(=O)N[C@@H](CC(C)C)C(=O)NCC(=O)N[C@@H](CCC(N)=O)C(=O)N[C@@H](CC(C)C)C(=O)N[C@@H](CO)C(=O)N[C@@H](C)C(=O)N[C@@H](CCCN=C(N)N)C(=O)N[C@@H](CCCCN)C(=O)N[C@@H](CC(C)C)C(=O)N[C@@H](CC(C)C)C(=O)N[C@@H](CCC(N)=O)C(=O)N[C@@H](CC(=O)O)C(=O)N[C@H](C(=O)N[C@@H](CCSC)C(=O)N[C@@H](CO)C(=O)N[C@@H](CCCN=C(N)N)C(N)=O)[C@@H](C)CC)C(C)C)[C@@H](C)O
Plasma GH release (Rattus norvegicus [5]): 1180 ng/mL
Plasma GH release (Rattus norvegicus [6]): 2570 ng/mL

Potency [2]: 20%
Compound: CC[C@H](C)[C@H](NC(=O)[C@H](C)NC(=O)[C@H](CC(=O)O)NC(=O)[C@@H](C)NC(=O)[C@@H](N)Cc1ccc(O)cc1)C(=O)N[C@@H](Cc1ccccc1)C(=O)N[C@H](C(=O)N[C@@H](CC(N)=O)C(=O)N[C@@H](CO)C(=O)N[C@@H](Cc1ccc(O)cc1)C(=O)N[C@@H](CCCN=C(N)N)C(=O)N[C@@H](CCCCN)C(=O)N[C@H](C(=O)N[C@@H](CC(C)C)C(=O)NCC(=O)N[C@@H](CCC(N)=O)C(=O)N[C@@H](CC(C)C)C(=O)N[C@@H](CO)C(=O)N[C@@H](C)C(=O)N[C@@H](CCCN=C(N)N)C(=O)N[C@@H](CCCCN)C(=O)N[C@@H](CC(C)C)C(=O)N[C@@H](CC(C)C)C(=O)N[C@@H](CCCN=C(N)N)C(N)=O)C(C)C)[C@@H](C)O
Plasma GH release (Rattus norvegicus [7]): 1020 ng/mL
Plasma GH release (Rattus norvegicus [8]): 2790 ng/mL

Potency [2]: 57%
Potency [4]: 2%
Compound: H-YADAIFTNSYRKVLGQLSARKLLQDILSR-NH2
Plasma GH release (Rattus norvegicus [9]): 1720 ng/mL
Plasma GH release (Rattus norvegicus [10]): 1410 ng/mL

Potency [2]: < 5%
Plasma GH release [12]: 507 ng/mL
Potency [4]: 0.001%
Compound: CC[C@H](C)[C@H](NC(=O)[C@H](C)NC(=O)[C@H](CC(=O)O)NC(=O)[C@@H](C)NC(=O)[C@@H](N)Cc1ccc(O)cc1)C(=O)N[C@@H](Cc1ccccc1)C(=O)N[C@H](C(=O)N[C@@H](CC(N)=O)C(=O)N[C@@H](CO)C(=O)N[C@@H](Cc1ccc(O)cc1)C(=O)N[C@@H](CCCN=C(N)N)C(=O)N[C@@H](CCCCN)C(=O)N[C@H](C(=O)N[C@@H](CC(C)C)C(=O)NCC(=O)N[C@@H](CCC(N)=O)C(=O)N[C@@H](CC(C)C)C(=O)N[C@@H](CO)C(=O)N[C@@H](C)C(=O)N[C@@H](CCCN=C(N)N)C(=O)N[C@@H](CCCCN)C(=O)N[C@@H](CC(C)C)C(=O)N[C@@H](CC(C)C)C(=O)N[C@@H](CCC(N)=O)C(=O)N[C@@H](CC(=O)O)C(=O)N[C@H](C(=O)N[C@@H](CC(C)C)C(N)=O)[C@@H](C)CC)C(C)C)[C@@H](C)O (stereo in doubt; 3)
Plasma GH release (Rattus norvegicus [11]): 741 ng/mL
